In ChEMBL document CHEMBL5357024, “MDM2 Antagonist Idasanutlin Reduces HDAC1/2 Abundance and Corepressor Partners but Not HDAC3” (ACS Med Chem Lett, 2024):

What was measured:
Assay type in all cases: cell-based
[1] = target: Lysine-specific histone demethylase 1A (Homo sapiens) (UniProt O60341); assay: Induction of LSD1 degradation in human HCT-116 cells assessed as reduction in LSD1 abundance by measuring remaining activity at 5 uM measured after 24 hrs by Western blot analysis (reference value: 100%)
Method in brief: (§1)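 HCT116 cells seeded in six-well plates for 24 h, then exposed 24 h to compound (0.01–10 μM) or DMSO in fresh medium. Lysis in Tris-HCl/NaCl/NP-40/Triton X-100 with protease inhibitor. Bradford-normalised 30 μg protein per lane. Quantitative Western blot used specific HDAC1, HDAC2, HDAC3, LSD1 or Sin3a antibodies with IRDye secondaries. Abundance compared with DMSO, n = 2 replicates.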

[2] = target: T1, E3 ubiquitin-protein ligase Mdm2/Histone deacetylase 3 (Homo sapiens) (UniProt Q00987+O15379); assay: PROTAC activity at MDM2/HDAC3 in human HCT-116 cells assessed as reduction in HDAC3 abundance by measuring remaining activity at 0.5 uM measured after 24 hrs by Western blot analysis
Method in brief: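 HCT116 cells in DMEM with 10% FBS and glutamine/penicillin/streptomycin at 37 °C, 5% CO2. Seeded 4 × 10^5 cells/well, after 24 h treated 24 h with DMSO or compound in fresh medium. Lysed in Tris-HCl/NaCl/NP-40/Triton X-100 buffer with protease inhibitor, Bradford-quantified, 30 μg protein per lane. Quantitative Western blot with specific HDAC1/2/3 antibodies, IRDye secondaries, infrared imaging, versus DMSO. n = 2 replicates.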

[3] = target: T2, Paired amphipathic helix protein Sin3a (Homo sapiens) (UniProt Q96ST3); assay: Induction of SIN3A degradation in human HCT-116 cells assessed as reduction in SIN3A abundance by measuring remaining activity at 5 uM measured after 24 hrs by Western blot analysis (reference value: 100%); method in brief: as §1
T2 sequence (whole entry): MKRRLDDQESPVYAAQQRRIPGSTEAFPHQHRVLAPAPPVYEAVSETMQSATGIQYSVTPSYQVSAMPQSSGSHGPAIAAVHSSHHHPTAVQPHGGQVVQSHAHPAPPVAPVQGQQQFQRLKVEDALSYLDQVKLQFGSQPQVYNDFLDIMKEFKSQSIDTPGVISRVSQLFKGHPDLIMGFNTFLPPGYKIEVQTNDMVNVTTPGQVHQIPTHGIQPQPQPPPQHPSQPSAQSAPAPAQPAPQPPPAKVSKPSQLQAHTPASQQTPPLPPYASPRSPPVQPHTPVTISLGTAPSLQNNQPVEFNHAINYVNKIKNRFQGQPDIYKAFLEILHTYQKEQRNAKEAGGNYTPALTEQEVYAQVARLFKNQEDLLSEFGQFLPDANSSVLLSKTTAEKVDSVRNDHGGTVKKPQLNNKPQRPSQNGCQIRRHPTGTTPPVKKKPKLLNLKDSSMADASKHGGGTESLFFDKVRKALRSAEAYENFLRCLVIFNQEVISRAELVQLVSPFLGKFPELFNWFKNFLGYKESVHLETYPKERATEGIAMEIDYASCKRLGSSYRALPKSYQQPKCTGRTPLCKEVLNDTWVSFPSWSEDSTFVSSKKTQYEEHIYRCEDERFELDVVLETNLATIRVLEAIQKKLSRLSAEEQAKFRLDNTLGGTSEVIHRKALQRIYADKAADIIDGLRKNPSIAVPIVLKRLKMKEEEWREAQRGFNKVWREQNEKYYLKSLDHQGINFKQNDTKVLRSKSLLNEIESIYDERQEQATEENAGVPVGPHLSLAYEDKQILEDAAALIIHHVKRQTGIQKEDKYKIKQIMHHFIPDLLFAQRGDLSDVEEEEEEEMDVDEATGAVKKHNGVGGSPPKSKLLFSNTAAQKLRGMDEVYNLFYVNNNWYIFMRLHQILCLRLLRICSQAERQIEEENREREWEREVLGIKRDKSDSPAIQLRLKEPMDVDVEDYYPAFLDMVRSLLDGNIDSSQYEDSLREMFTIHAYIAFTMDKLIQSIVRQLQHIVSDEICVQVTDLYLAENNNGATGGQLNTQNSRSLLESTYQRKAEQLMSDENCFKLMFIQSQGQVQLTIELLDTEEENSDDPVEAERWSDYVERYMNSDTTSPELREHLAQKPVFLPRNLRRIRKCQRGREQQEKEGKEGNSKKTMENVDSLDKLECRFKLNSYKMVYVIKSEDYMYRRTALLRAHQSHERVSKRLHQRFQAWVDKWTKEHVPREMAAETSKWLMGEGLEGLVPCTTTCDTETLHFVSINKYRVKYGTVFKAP

[4] = target: T1, E3 ubiquitin-protein ligase Mdm2/Histone deacetylase 3 (Homo sapiens); assay: PROTAC activity at MDM2/HDAC3 in human HCT-116 cells assessed as reduction in HDAC3 abundance by measuring remaining activity at 0.025 uM measured after 24 hrs by Western blot analysis; method in brief: as §1
[5] = target: T3, E3 ubiquitin-protein ligase Mdm2/Histone deacetylase 2 (Homo sapiens) (UniProt Q00987+Q92769); assay: PROTAC activity at MDM2/HDAC2 in human HCT-116 cells assessed as decrease in HDAC2 abundance by measuring remaining activity at 0.1 uM measured after 24 hrs by Western blot analysis (reference value: 100%); method in brief: as §1
[6] = target: T3, E3 ubiquitin-protein ligase Mdm2/Histone deacetylase 2 (Homo sapiens); assay: PROTAC activity at MDM2/HDAC2 in human HCT-116 cells assessed as decrease in HDAC2 abundance by measuring remaining activity at 0.25 uM measured after 24 hrs by Western blot analysis (reference value: 100%); method in brief: as §1
[7] = target: T3, E3 ubiquitin-protein ligase Mdm2/Histone deacetylase 2 (Homo sapiens); assay: PROTAC activity at MDM2/HDAC2 in human HCT-116 cells assessed as decrease in HDAC2 abundance by measuring remaining activity at 10 uM measured after 24 hrs by Western blot analysis (reference value: 100%); method in brief: as §1
[8] = target: T4, E3 ubiquitin-protein ligase Mdm2/Histone deacetylase 1 (Homo sapiens) (UniProt Q00987+Q13547); assay: PROTAC activity at MDM2/HDAC1 in human HCT-116 cells assessed as decrease in HDAC1 abundance by measuring remaining activity at 0.25 uM measured after 24 hrs by Western blot analysis (reference value: 100%); method in brief: as §1
[9] = target: T3, E3 ubiquitin-protein ligase Mdm2/Histone deacetylase 2 (Homo sapiens); assay: PROTAC activity at MDM2/HDAC2 in human HCT-116 cells assessed as induction of HDAC2 degradation by Western blot analysis; conditions: dose 0.01-10 µM
[10] = target: T4, E3 ubiquitin-protein ligase Mdm2/Histone deacetylase 1 (Homo sapiens); assay: PROTAC activity at MDM2/HDAC1 in human HCT-116 cells assessed as decrease in HDAC1 abundance by measuring remaining activity at 1 uM measured after 24 hrs by Western blot analysis (reference value: 100%); method in brief: as §1
[11] = target: T3, E3 ubiquitin-protein ligase Mdm2/Histone deacetylase 2 (Homo sapiens); assay: PROTAC activity at MDM2/HDAC2 in human HCT-116 cells assessed as decrease in HDAC2 abundance by measuring remaining activity at 5 uM measured after 24 hrs by Western blot analysis (reference value: 100%); method in brief: as §1
[12] = target: Lysine-specific histone demethylase 1A (Homo sapiens) (UniProt O60341); assay: Induction of LSD1 degradation in human HCT-116 cells assessed as reduction in LSD1 abundance by measuring remaining activity at 0.025 uM measured after 24 hrs by Western blot analysis (reference value: 100%); method in brief: as §1

T3 sequence (Q00987 whole entry, looked up): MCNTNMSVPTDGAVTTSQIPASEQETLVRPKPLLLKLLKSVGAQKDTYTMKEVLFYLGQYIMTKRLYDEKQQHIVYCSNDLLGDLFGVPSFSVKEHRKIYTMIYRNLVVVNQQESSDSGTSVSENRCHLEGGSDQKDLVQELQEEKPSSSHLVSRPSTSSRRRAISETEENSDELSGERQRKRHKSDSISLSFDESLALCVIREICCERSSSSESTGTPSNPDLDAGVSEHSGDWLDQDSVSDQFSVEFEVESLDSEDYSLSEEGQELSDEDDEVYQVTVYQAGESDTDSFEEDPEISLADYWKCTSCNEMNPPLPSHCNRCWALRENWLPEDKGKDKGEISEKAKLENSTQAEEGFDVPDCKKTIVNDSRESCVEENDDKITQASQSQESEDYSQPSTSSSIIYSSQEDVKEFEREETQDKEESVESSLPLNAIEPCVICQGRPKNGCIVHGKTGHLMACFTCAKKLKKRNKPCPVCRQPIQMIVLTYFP
T3 sequence (Q92769 whole entry, looked up): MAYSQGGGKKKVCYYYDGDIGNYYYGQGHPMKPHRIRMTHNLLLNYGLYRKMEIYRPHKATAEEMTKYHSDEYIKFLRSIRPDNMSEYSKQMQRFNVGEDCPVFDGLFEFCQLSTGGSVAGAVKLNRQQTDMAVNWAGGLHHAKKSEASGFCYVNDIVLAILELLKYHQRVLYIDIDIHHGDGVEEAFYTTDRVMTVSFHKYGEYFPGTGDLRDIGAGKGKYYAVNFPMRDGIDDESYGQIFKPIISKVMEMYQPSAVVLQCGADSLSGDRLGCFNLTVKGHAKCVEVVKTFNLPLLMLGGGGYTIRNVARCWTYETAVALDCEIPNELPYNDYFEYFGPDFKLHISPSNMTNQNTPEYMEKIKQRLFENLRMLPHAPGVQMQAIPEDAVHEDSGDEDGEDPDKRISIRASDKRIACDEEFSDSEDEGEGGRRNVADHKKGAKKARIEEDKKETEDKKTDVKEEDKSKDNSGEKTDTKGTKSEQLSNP
T1 sequence (O15379 whole entry, looked up): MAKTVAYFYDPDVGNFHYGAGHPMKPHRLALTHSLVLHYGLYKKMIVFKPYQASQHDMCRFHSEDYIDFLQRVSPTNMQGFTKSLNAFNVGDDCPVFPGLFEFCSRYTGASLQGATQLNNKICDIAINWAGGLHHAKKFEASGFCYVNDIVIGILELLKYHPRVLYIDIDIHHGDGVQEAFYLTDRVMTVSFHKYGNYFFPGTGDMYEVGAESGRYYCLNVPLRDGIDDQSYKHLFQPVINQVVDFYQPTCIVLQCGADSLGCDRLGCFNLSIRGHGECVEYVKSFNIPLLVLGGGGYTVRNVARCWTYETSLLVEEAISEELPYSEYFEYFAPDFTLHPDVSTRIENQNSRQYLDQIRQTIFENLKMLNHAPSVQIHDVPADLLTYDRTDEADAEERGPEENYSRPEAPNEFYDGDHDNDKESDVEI
T1 sequence (Q00987 whole entry, looked up): as the sequence (Q00987 whole entry, looked up) above
T4 sequence (Q00987 whole entry, looked up): as above
T4 sequence (Q13547 whole entry, looked up): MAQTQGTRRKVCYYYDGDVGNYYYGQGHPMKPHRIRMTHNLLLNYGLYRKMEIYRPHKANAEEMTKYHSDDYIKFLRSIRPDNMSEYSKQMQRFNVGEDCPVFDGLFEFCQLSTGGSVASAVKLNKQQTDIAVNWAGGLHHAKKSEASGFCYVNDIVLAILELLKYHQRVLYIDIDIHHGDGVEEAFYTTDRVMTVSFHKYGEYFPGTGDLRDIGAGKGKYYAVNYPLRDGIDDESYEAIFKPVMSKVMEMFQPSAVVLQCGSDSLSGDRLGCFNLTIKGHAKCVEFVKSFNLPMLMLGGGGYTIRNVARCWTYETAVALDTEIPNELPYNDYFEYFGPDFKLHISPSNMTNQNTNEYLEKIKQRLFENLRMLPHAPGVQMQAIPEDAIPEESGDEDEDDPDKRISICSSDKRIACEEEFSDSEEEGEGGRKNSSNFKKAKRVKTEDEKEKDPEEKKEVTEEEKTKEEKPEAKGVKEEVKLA

Which Activity [1] does the source give for `COc1cc(C(=O)NCCOCCOCCOCCOCCC(=O)Nc2ccc(C(=O)Nc3ccccc3N)cc2)ccc1NC(=O)[C@@H]1N[C@@H](CC(C)(C)C)[C@](C#N)(c2ccc(Cl)cc2F)[C@H]1c1cccc(Cl)c1F` here?
The Activity was 70%.

And the Activity [2]?
Its Activity is 106%.

And the Activity [3]?
The Activity was 53%.

And the Activity [4]?
The Activity was 100%.

And the Activity [5]?
Its Activity is 92%.

And the Activity [6]?
Its Activity is 90%.

And the Activity [7]?
The Activity was 54%.

And the Activity [8]?
Its Activity is 70%.

What about the Activity [9] of the same compound?
The Activity was “Dose-Dependent Effect”.

What about the Activity [10] of the same compound?
The Activity was 43%.

And the Activity [11]?
The Activity was 69%.

What about the Activity [12] of the same compound?
Its Activity is 102%.
